In article PMC11622326 (Diabetes, obesity & metabolism, 2024):

Tests used:
DIO mice [1] = experiment: Terminal serum chemistry and complete blood count in DIO mice; assay type: in vivo, mouse
Procedure, shortened: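 Day-30 cardiac-puncture blood (~700 μL) from obese HFD mice given saline, 10 or 32 mg/kg/day SC daily. Mice were dosed 1 h before CO2 euthanasia after a 4 h fast. 300 μL used for complete blood count; 150 μL for serum chemistry (TG, ALT, AST, ketones, CK, LDH, lipids). Some endpoints analysed by Kruskal-Wallis test.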

[2] = Acute intravenous dosing plasma PK in mice; assay type: in vivo, mouse; conditions: IV 5 mg/kg
Procedure, shortened: (§1)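 Male C57BL/6 mice (~8 weeks) fasted ~12 h before dosing; food returned 4 h post-dose. Single dose at 5 mg/kg IV (n=3) or 30 mg/kg PO (n=3). Saphenous cross-sampling at 0.0833 h (IV only), 0.25, 0.5, 1, 2, 4, 8, 12 h (PO only) and 24 h. K2EDTA plasma stored at −70°C, then LC-MS/MS. Mean ± SD.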

DIO mice [3] = experiment: Non-fasted; assay type: in vivo, mouse
Procedure, shortened: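 HFD-fed obese male C57BL/6 mice (n=8/group) received saline, 10 or 32 mg/kg/day SC once daily. Tail blood was taken noon–1 PM without fasting on days −7, 0, 7, 14, 21 and 28. Glucose read by test strip; plasma insulin by ELISA. Change expressed from Day 0 baseline.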

[4] = molecular target: T1, monoamine oxidase-A (MAO-A) (Homo sapiens, UniProt P21397); experiment: Cerep panel: MAO-A inhibition; assay type: biochemical; conditions: 10 μM
T1 sequence (P21397 1-527): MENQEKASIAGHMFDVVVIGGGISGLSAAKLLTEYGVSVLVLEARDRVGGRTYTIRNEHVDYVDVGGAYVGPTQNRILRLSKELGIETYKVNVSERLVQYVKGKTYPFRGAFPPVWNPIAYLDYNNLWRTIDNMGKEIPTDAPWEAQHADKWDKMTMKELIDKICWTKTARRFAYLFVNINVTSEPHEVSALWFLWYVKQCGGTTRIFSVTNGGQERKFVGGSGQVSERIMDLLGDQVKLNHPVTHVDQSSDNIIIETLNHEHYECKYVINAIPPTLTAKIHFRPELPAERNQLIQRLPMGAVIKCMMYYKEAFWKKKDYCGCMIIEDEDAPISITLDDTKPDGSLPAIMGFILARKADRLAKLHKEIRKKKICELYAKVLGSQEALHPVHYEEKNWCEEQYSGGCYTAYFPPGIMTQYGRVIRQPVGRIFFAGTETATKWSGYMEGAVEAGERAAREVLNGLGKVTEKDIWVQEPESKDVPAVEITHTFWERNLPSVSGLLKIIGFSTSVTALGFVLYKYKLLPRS

DIO mice [5] = experiment: Oral glucose tolerance test; assay type: in vivo, mouse; conditions: Day 21, high-dose 32 mg/kg/day SC vs control and low-dose
Procedure, shortened: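 Performed on day 21 in obese HFD mice dosed daily SC (saline, 10 or 32 mg/kg/day). After fed-state bleed, mice fasted 4 h, receiving their treatment at 3 h of fasting. One hour post-dose, 2 g/kg oral glucose bolus. Blood glucose at 0, 15, 30, 60 and 120 min; plasma insulin at 0 and 15 min.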

[6] = Metabolic stability in cryopreserved mouse hepatocytes; assay type: in vitro ADME
[7] = Mouse plasma protein binding; assay type: in vitro ADME
[8] = Solubility in aqueous and simulated gastric fluids; assay type: physicochemical
[9] = Acute oral dosing plasma PK in mice; assay type: in vivo, mouse
Procedure, shortened: as §1

[10] = system: Cerep panel of major receptors, enzymes, and uptake transporter proteins; experiment: Cerep off-target panel; conditions: 10 μM
[11] = Terminal liver 5A1MQ concentration in DIO mice; assay type: in vivo, mouse; conditions: high-dose 32 mg/kg/day SC, ~1–2 h post-dosing on Day 30
Procedure, shortened: (§2)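 On day 30, obese HFD mice were dosed (saline, 10 or 32 mg/kg/day SC) 1 h before euthanasia, fasted 4 h, and killed by CO2. Left liver lobe cut into ~30 mg sections, flash-frozen, and assayed by LC-MS/MS for test compound and 1-MNA. Quantitation limit 1 ng/mL.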

DIO mice [12] = experiment: Terminal liver weight, histopathology, F4/80 and liver triglycerides in DIO mice; assay type: in vivo, mouse
Procedure, shortened: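 Terminal day-30 livers from obese HFD mice treated daily SC (saline, 10 or 32 mg/kg/day; dosed 1 h pre-sacrifice, 4 h fast). Whole liver weighed. Left-lobe sections flash-frozen for triglyceride assay or formalin-fixed, paraffin-embedded for H&E and F4/80 IHC. Outputs: steatosis, inflammation, ballooning and NAS scores; hepatocyte count; cross-sectional area; F4/80-stained area by image analysis.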

[13] = Tissue distribution of 5A1MQ after repeat SC dosing in mice; assay type: in vivo, mouse
Procedure, shortened: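 Male C57BL/6 mice (18–20 weeks) given 25 mg/kg SC once daily for 5 days. On day 5, subsets (n=3/timepoint) bled by cardiac puncture at 1, 4 and 8 h post-dose. Epididymal white fat, liver and quadriceps collected terminally and stored at −70°C. Plasma and tissue levels measured by LC-MS/MS; tissue-to-plasma ratios derived.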

[14] = Acute and repeat SC dosing plasma PK in mice; assay type: in vivo, mouse; conditions: for Cmax: plasma
Procedure, shortened: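 Male C57BL/6 mice (18–20 weeks), non-fasted, on certified chow, group-housed. Acute arm (n=6): single 25 mg/kg SC. Repeat arm (n=12): 25 mg/kg SC once daily for 5 days. Plasma stored at −70°C and assayed by LC-MS/MS. Mean ± SD.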

DIO mice [15] = experiment: Efficacy of 5A1MQ in DIO mice: body weight, whole-body composition, food intake; assay type: in vivo, mouse; conditions: for absolute fat mass gain: by study termination, control 4.7 g
Procedure, shortened: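 Male C57BL/6 mice (~18 weeks) kept on HFD for ≥12 weeks, singly housed, stabilised at ~40–50 g. After handling and 3 days of sham saline SC injections, randomised by baseline body composition (n=8/group). Saline, 10 or 32 mg/kg/day SC once daily at 4–5 PM for 30 days. Weight and food intake measured twice weekly; EchoMRI on days −1, 8, 15, 23, 29. Two-way repeated-measures ANOVA with FDR correction; ANCOVA with body weight covariate; mean ± SEM.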

mouse NNMT = molecular target: T2, mouse NNMT (Mus musculus, UniProt O55239); experiment: In vitro biochemical assay against mouse NNMT enzyme
T2 sequence (O55239 1-264): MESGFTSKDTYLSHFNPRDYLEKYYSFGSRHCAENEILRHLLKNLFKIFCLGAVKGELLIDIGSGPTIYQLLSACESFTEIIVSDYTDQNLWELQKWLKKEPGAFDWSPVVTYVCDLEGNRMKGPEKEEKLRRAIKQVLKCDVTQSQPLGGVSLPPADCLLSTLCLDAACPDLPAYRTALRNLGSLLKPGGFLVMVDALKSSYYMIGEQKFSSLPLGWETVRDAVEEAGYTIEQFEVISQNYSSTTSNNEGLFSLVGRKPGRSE

1-MNA = experiment: Terminal liver 1-MNA level in DIO mice; assay type: in vivo, mouse; conditions: high-dose 32 mg/kg/day SC, ~1–2 h post-dosing on Day 30
Procedure, shortened: as §2

[16] = statistically significant only at the low dose (p<0.05 vs control)
[17] = SC 25 mg/kg once-daily x5, 1 h post-dose
[18] = SC 25 mg/kg once-daily x5, 8 h post-dose
[19] = SC 25 mg/kg once-daily for 5 days
[20] = SC 25 mg/kg single (acute) dose

C[n+]1cccc2c(N)cccc21 [5A1MQ, 5-amino-1-methylquinolium]
decrease in monocytes vs control (DIO mice [1]; high-dose 32 mg/kg/day SC, p<0.001): 50%
decrease in lymphocytes vs control (DIO mice [1]; high-dose 32 mg/kg/day SC, p<0.05): 31%
serum ketone body levels (DIO mice [1]; p<0.0001 high dose vs control): dose-dependently decreased
serum ALT (DIO mice [1]; p<0.001 high-dose vs control): dose-related decreases
serum TG levels (DIO mice [1]; p<0.01 high-dose vs control): significantly lower
serum AST (DIO mice [1]; p<0.01 low-dose vs control): dose-related decreases
total white blood cell count (DIO mice [1]; p<0.05 high-dose vs control): significantly reduced
serum CK (DIO mice [1]; [16]): significantly lowered
serum LDH (DIO mice [1]; [16]): significantly lowered
plasma clearance [2]: 101 mL/min/kg
terminal half-life [2]: 6.3 h
steady-state volume of distribution ([2]; estimated): 39 L/kg
AUC0-∞ ([2]; plasma): 825 ng·h/mL
Cmax ([2]; plasma): 2,009 ng/mL
weekly fed-state blood glucose (DIO mice [3]; 10 and 32 mg/kg/day SC): did not alter
fed-state plasma insulin decrease from baseline (Day 0) to Day 28 (DIO mice [3]; high-dose 32 mg/kg/day SC, control increased by 112%): 9%
fed-state plasma insulin increase from baseline (Day 0) to Day 28 (DIO mice [3]; low-dose 10 mg/kg/day SC, control increased by 112%): 46%
inhibition of monoamine oxidase-A (MAO-A) [4]: 67.4%
OGTT circulating glucose levels at 15- and 30-min post-bolus glucose (DIO mice [5]): significantly decreased
OGTT plasma insulin at 15 min post-glucose loading (DIO mice [5]; p<0.0001): suppressed
clearance [6]: 57.9 mL/min/kg
half-life (T1/2) [6]: < 7 min
mouse plasma protein binding (Fb) [7]: 7%
solubility ([8]; phosphate buffered saline): > 100 mg/mL
solubility ([8]; simulated gastric fluids): > 10 mg/mL
Tmax ([9]; PO 30 mg/kg): 4 h
estimated terminal half-life ([9]; PO 30 mg/kg): 14.8 h
oral bioavailability ([9]; PO 30 mg/kg vs IV 5 mg/kg): 3.5%
AUC0-∞ ([9]; PO 30 mg/kg, plasma): 224 ng·h/mL
Cmax ([9]; PO 30 mg/kg, plasma): 14.5 ng/mL
activity against Cerep panel targets (all except MAO-A) [10]: no significant activity
liver concentration of 5A1MQ [11]: 28.5 ng/g
hepatocyte cell count (DIO mice [12]; 10 and 32 mg/kg/day SC, p<0.0001): significant main effects of treatment
NAFLD activity score (NAS) (DIO mice [12]; 10 and 32 mg/kg/day SC, p<0.0001 high dose vs control): dose-dependent improvement
whole-liver cross-sectional area (DIO mice [12]; 10 and 32 mg/kg/day SC, p=0.0015): significant main effects of treatment
liver TG levels (DIO mice [12]; 10 and 32 mg/kg/day SC, p=0.0169): significantly reduced
liver F4/80 signal (macrophage marker) (DIO mice [12]; high-dose 32 mg/kg/day SC vs control, p<0.05): significantly lowered
terminal liver weight (DIO mice [12]; high-dose 32 mg/kg/day SC, control average 2.1 g): 1.4 g
reduction in microvesicular steatosis compared to controls (DIO mice [12]; high-dose 32 mg/kg/day SC, p<0.01): 73%
liver lobular inflammation (DIO mice [12]; p<0.01 high dose vs control): significantly reduced
hepatocellular ballooning (DIO mice [12]; p<0.05 high dose vs control): significantly reduced
EWAT-to-plasma ratio [13, 17]: 1.4
liver-to-plasma ratio [13, 17]: 0.09
mean total exposure level in liver [13, 17]: 83 ng/ng
muscle-to-plasma ratio [13, 17]: 2.2
EWAT-to-plasma ratio [13, 18]: 31.1
liver-to-plasma ratio [13, 18]: 1.4
muscle-to-plasma ratio [13, 18]: 17.0
Plasma AUC0-∞ [14, 19]: 4,687 ng*h/mL
Tmax [14, 19]: ~ 15 minutes
estimated terminal half-life (T1/2) [14, 19]: 12.8 h
Cmax [14, 19]: 5,130 ng/mL
Plasma AUC0-∞ [14, 20]: 7,031 ng*h/mL
estimated terminal half-life (T1/2) [14, 20]: 13.3 h
Tmax ([14]; SC 25 mg/kg single dose): ~ 15 minutes
Cmax ([14]; SC 25 mg/kg single dose): 7,010 ng/mL
longitudinal lean mass (DIO mice [15]; 10 and 32 mg/kg/day SC): no significant main treatment effect
food intake (DIO mice [15]; 10 and 32 mg/kg/day SC, treatment effect): no main effect
absolute fat mass gain (DIO mice [15]; high-dose 32 mg/kg/day SC): 1.3 g
absolute fat mass gain (DIO mice [15]; low-dose 10 mg/kg/day SC): 4.7 g
mouse NNMT IC50 (mouse NNMT): 0.078 µg/mL
mean reduction in 1-MNA level in the liver relative to controls (1-MNA): 39%
